One block for each compound: values may come before it.
Columns and labels:
Protease = Protease (Human immunodeficiency virus 1, UniProt Q9YQ12); experiment: Inhibition of HIV1 recombinant protease expressed in Escherichia coli using Abz-Ala-Arg-Val-Nle-Tyr(NO2)-Glu-Ala-Nle-NH2 as substrate by FRET assay
B16-F10 [1] = experiment: Induction of apoptosis in mouse B16F10 cells assessed as late apoptotic cells at IC50 after 72 hrs by annexin V-FITC/propidium iodide staining-based FACS analysis (reference value: 9.8 +/- 2.2%); format: functional
B16-F10 [2] = experiment: Induction of apoptosis in mouse B16F10 cells assessed as necrotic cells at 2 X IC50 after 72 hrs by annexin V-FITC/propidium iodide staining-based FACS analysis (reference value: 4.0 +/- 0.6%); format: functional
B16-F10 [3] = experiment: Induction of apoptosis in mouse B16F10 cells assessed as early apoptotic cells at IC50 after 72 hrs by annexin V-FITC/propidium iodide staining-based FACS analysis (reference value: 3.9 +/- 0.4%); format: functional
B16-F10 [4] = experiment: Induction of apoptosis in mouse B16F10 cells assessed as normal cells at IC50 after 72 hrs by annexin V-FITC/propidium iodide staining-based FACS analysis (reference value: 77.9 +/- 1.5%); format: functional
B16-F10 [5] = experiment: Cytotoxicity against mouse B16F10 cells after 72 hrs by MTT assay; format: functional, cell-based; settings: B16-F10, 72 h
Method in brief: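 B16F10 cells (DMEM, 2 mM glutamine, 10% heat-inactivated FCS, penicillin/streptomycin; subconfluent) seeded at 11·10^3 per well and exposed to 0–80 µg/mL for 72 h. Compounds were diluted from a 10 mg/mL stock in 50% DMSO/PBS. MTT 0.5 mg/mL for 2 h, formazan dissolved in DMSO, absorbance at 550 nm. Viability is relative to untreated controls; IC50 from four assays of six replicates, mean ± S.E.M.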

B16-F10 [6] = experiment: Induction of apoptosis in mouse B16F10 cells assessed as late apoptotic cells at 2 X IC50 after 72 hrs by annexin V-FITC/propidium iodide staining-based FACS analysis (reference value: 9.8 +/- 2.2%); format: functional
B16-F10 [7] = experiment: Induction of apoptosis in mouse B16F10 cells assessed as necrotic cells at IC50 after 72 hrs by annexin V-FITC/propidium iodide staining-based FACS analysis (reference value: 4.0 +/- 0.6%); format: functional
B16-F10 [8] = experiment: Induction of apoptosis in mouse B16F10 cells assessed as early apoptotic cells at 2 X IC50 after 72 hrs by annexin V-FITC/propidium iodide staining-based FACS analysis (reference value: 3.9 +/- 0.4%); format: functional
B16-F10 [9] = experiment: Induction of apoptosis in mouse B16F10 cells assessed as total apoptotic cells at 2 X IC50 after 72 hrs by annexin V-FITC/propidium iodide staining-based FACS analysis (reference value: 13.7 +/- 2.7%); format: functional
B16-F10 [10] = experiment: Induction of apoptosis in mouse B16F10 cells assessed as total apoptotic cells at IC50 after 72 hrs by annexin V-FITC/propidium iodide staining-based FACS analysis (reference value: 13.7 +/- 2.7%); format: functional
B16-F10 [11] = experiment: Induction of apoptosis in mouse B16F10 cells assessed as normal cells at 2 X IC50 after 72 hrs by annexin V-FITC/propidium iodide staining-based FACS analysis (reference value: 77.9 +/- 1.5%); format: functional

Chain of Protease (Q9YQ12 whole entry): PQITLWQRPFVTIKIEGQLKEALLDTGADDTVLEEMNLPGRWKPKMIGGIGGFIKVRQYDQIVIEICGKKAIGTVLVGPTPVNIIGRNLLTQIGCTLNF

SMILES: CC1(C)CC[C@]2(C(=O)O)CC[C@]3(C)C(=CC[C@@H]4[C@@]5(C)CC[C@H](O)C(C)(C)[C@@H]5CC[C@]43C)[C@@H]2C1 [OLEANOLIC_ACID]
Activity (B16-F10 [1]): 28.2%
IC50 (Protease): 57.7 µM
Activity (B16-F10 [2]): 8.7%
Activity (B16-F10 [3]): 16.4%
Activity (B16-F10 [4]): 44.9%
IC50 (B16-F10 [5]): 106 µM
Activity (B16-F10 [6]): 12.4%
Activity (B16-F10 [7]): 10.1%
Activity (B16-F10 [8]): 29.1%
Activity (B16-F10 [9]): 41.5%
Activity (B16-F10 [10]): 44.6%
Activity (B16-F10 [11]): 49.8%

SMILES: CC1(C)CC[C@]2(C(=O)OCc3ccccc3)CC[C@]3(C)C(=CC[C@@H]4[C@@]5(C)C[C@@H](OC(=O)c6ccccc6C(=O)O)[C@H](OC(=O)c6ccccc6C(=O)O)C(C)(C)[C@@H]5CC[C@]43C)[C@@H]2C1
IC50 (Protease): 1.9 µM

SMILES: CC1(C)CC[C@]2(C(=O)O)CC[C@]3(C)C(=CC[C@@H]4[C@@]5(C)C[C@@H](OC(=O)CCCC(=O)O)[C@H](OC(=O)CCCC(=O)O)C(C)(C)[C@@H]5CC[C@]43C)[C@@H]2C1
IC50 (Protease): 1.4 µM

SMILES: CC1(C)CC[C@]2(C(=O)O)CC[C@]3(C)C(=CC[C@@H]4[C@@]5(C)C[C@@H](OC(=O)CCCC(=O)O)[C@H](O)C(C)(C)[C@@H]5CC[C@]43C)[C@@H]2C1
IC50 (Protease): 3.2 µM

SMILES: CC1(C)CC[C@]2(C(=O)OCc3ccccc3)CC[C@]3(C)C(=CC[C@@H]4[C@@]5(C)CC[C@H](O)C(C)(C)[C@@H]5CC[C@]43C)[C@@H]2C1
Activity (B16-F10 [1]): 12.2%
Activity (B16-F10 [2]): 4.1%
Activity (B16-F10 [3]): 15.6%
Activity (B16-F10 [4]): 67.9%
IC50 (B16-F10 [5]): 52.2 µM
Activity (B16-F10 [6]): 18.6%
Activity (B16-F10 [7]): 4.3%
Activity (B16-F10 [8]): 23%
Activity (B16-F10 [9]): 41.6%
Activity (B16-F10 [10]): 27.8%
Activity (B16-F10 [11]): 54.3%

SMILES: CC1(C)CC[C@]2(C(=O)O)CC[C@]3(C)C(=CC[C@@H]4[C@@]5(C)C[C@@H](OC(=O)CCC(=O)O)[C@H](O)C(C)(C)[C@@H]5CC[C@]43C)[C@@H]2C1
IC50 (Protease): 3.5 µM

SMILES: CC1(C)CC[C@]2(C(=O)OCc3ccccc3)CC[C@]3(C)C(=CC[C@@H]4[C@@]5(C)C[C@@H](O)[C@H](O)C(C)(C)[C@@H]5CC[C@]43C)[C@@H]2C1 [BENZYL MASLINATE]
Activity (B16-F10 [1]): 10.6%
Activity (B16-F10 [2]): 0.1%
Activity (B16-F10 [3]): 84.2%
Activity (B16-F10 [4]): 5%
IC50 (B16-F10 [5]): 19 µM
Activity (B16-F10 [6]): 2.2%
Activity (B16-F10 [7]): 0.3%
Activity (B16-F10 [8]): 86.2%
Activity (B16-F10 [9]): 88.4%
Activity (B16-F10 [10]): 94.7%
Activity (B16-F10 [11]): 11.3%

SMILES: CC(C)(CC(=O)O)CC(=O)O[C@@H]1C[C@]2(C)[C@H]3CC=C4[C@@H]5CC(C)(C)CC[C@]5(C(=O)O)CC[C@@]4(C)[C@]3(C)CC[C@H]2C(C)(C)[C@H]1OC(=O)CC(C)(C)CC(=O)O
IC50 (Protease): 27.5 µM

SMILES: CC1(C)CC[C@]2(C(=O)O)CC[C@]3(C)C(=CC[C@@H]4[C@@]5(C)CC[C@H](OC(=O)CCCC(=O)O)C(C)(C)[C@@H]5CC[C@]43C)[C@@H]2C1
IC50 (Protease): 0.56 µM

More lines, now with the values ahead:

IC50 (Protease): 226 µM
SMILES: CCCC(=O)O[C@@H]1C[C@]2(C)[C@H]3CC=C4[C@@H]5CC(C)(C)CC[C@]5(C(=O)OCc5ccccc5)CC[C@@]4(C)[C@]3(C)CC[C@H]2C(C)(C)[C@H]1O

IC50 (Protease): 0.7 µM
SMILES: CC(C)(CC(=O)O)CC(=O)O[C@H]1CC[C@]2(C)[C@H]3CC=C4[C@@H]5CC(C)(C)CC[C@]5(C(=O)O)CC[C@@]4(C)[C@]3(C)CC[C@H]2C1(C)C

IC50 (Protease): 3.9 µM
SMILES: CC1(C)CC[C@]2(C(=O)OCc3ccccc3)CC[C@]3(C)C(=CC[C@@H]4[C@@]5(C)C[C@@H](OC(=O)CCCC(=O)O)[C@H](OC(=O)CCCC(=O)O)C(C)(C)[C@@H]5CC[C@]43C)[C@@H]2C1

IC50 (Protease): 2.3 µM
SMILES: CC1(C)CC[C@]2(C(=O)O)CC[C@]3(C)C(=CC[C@@H]4[C@@]5(C)C[C@@H](OC(=O)c6ccccc6C(=O)O)[C@H](OC(=O)c6ccccc6C(=O)O)C(C)(C)[C@@H]5CC[C@]43C)[C@@H]2C1

Reference: ChEMBL document CHEMBL3124882, “Semi-synthesis of acylated triterpenes from olive-oil industry wastes for the development of anticancer and anti-HIV agents” (Eur J Med Chem, 2014)
